The values that follow come from the RNAGym collection of RNA variant scans (doi:10.1038/s41586-018-0170-7).

The chains are these.
B1: tRNA (parent)
chain: GUUCCGUUGGCGUAAUGGUAACGCGUCUCCCUCCUAAGGAGAAGACUGCGGGUUCGAGUCCCGUACGGAACG

The variants in this series derive from B1. Kind of series: yeast fitness, log relative to wild type (ln ratio); higher = fitter; tRNA-Arg(CCU), competitive growth, 37 C, 1 M NaCl. The essentials:
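Genotype fitness is expressed as the natural log of its generations over those of the wild type. Each pool of the tRNA-Arg(CCU) variant library, carried on a HIS3 centromeric plasmid in BY4742 lacking the chromosomal gene, came from one of two independent transformations and grew 4 generations in SC-HIS at 30 °C before ~6.5 generations (~26.5 h) in SC-HIS 1M NaCl at 37 °C. Generation numbers used OD-scaled log2 output/input frequencies from 125 bp paired-end Illumina sequencing, combined across replicates by inverse-variance weighting.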
Take GUUCCAUUGGCGUAAUGGUAACGCGUUUCCCUCCUAAGGAGACGACUGCGGGUUCGAGUCCCGUAAGGAUCG [G6A C27U A43C C66A A70U]: the “yeast fitness (ln)” value is -0.204.

Turning to AUUCCAUUGGCGUAAUGGUAACGCGUCUCCCUCCUAAGGAGACGAUUGCGGGUUCGAGUCCCGUACGGGUCG [G1A G6A A43C C46U A69G A70U], the “yeast fitness (ln)” value is -0.283.

In the case of GGUCCUUUGGCGUAAUGGUAACGCGUCUCCCUCCUAAGGAGACGAUUGCGGGUUCGAGUCCCGUACGGGGUG [U2G G6U A43C C46U A69G A70G C71U], the “yeast fitness (ln)” value is -0.223.

Regarding AUUCCAUUGGCGUAAUGGUAACGCGUCUCCCUCCUAAGGAGACGAUUGCGGGUUCGAGUCCCGUACGGGAUG [G1A G6A A43C C46U A69G C71U], the “yeast fitness (ln)” value is -0.194.

In the case of GUUCCGUUGGCGUAAUGGUAACGCGUUUCCCUCCUAAGGAGAAGAUUGCGGGUUCGAGUCCCGUAAGGAUCG [C27U C46U C66A A70U], the “yeast fitness (ln)” value is -0.0577.

Consider GGUCCGUUGGCGUAAUGGUAACGCGUCUCCCUCCUAAGGAGAAGAUUGCGGGUUCGAGUCCCGUACGGAUCG [U2G C46U A70U], for which the “yeast fitness (ln)” value was -0.00122.

Consider GGUCCAUUGGCGUAAUGGUAACGCGUCUCCCUCCUAAGGAGACGACUGCGGGUUCGAGUCCCGUAUGGGAUG [U2G G6A A43C C66U A69G C71U], for which the “yeast fitness (ln)” value is -0.284.

Take GUUCCAUUGGCGUAAUGGUAACGCGUCUCCCUCCUAAGGAGACGAUUGCGGGUUCGAGUCCCGUACGGAUCG [G6A A43C C46U A70U]: the “yeast fitness (ln)” value is -0.117.

With GGUCCAUUGGCGUAAUGGUAACGCGUCUCCCUCCUAAGGAGACGAUUGCGGGUUCGAGUCCCGUACGGGAUG [U2G G6A A43C C46U A69G C71U], the “yeast fitness (ln)” value is -0.206.

Take GUUCCUUUGGCGUAAUGGUAACGCGUUUCCCUCCUAAGGAGAAGACUGCGGGUUCGAGUCCCGUACGGGUCG [G6U C27U A69G A70U]: the “yeast fitness (ln)” value was -0.214.

As for GCUCCUUUGGCGUAAUGGUAACGCGUUUCCCUCCUAAGGAGAAGACUGCGGGUUCGAGUCCCGUACGGAAUG [U2C G6U C27U C71U], the “yeast fitness (ln)” value is -0.147.

As to GCUCCGUUGGCGUAAUGGUAACGCGUUUCCCUCCUAAGGAGACGACUGCGGGUUCGAGUCCCGUACGGGACG [U2C C27U A43C A69G], the “yeast fitness (ln)” value is -0.0976.

GGUCCAUUGGCGUAAUGGUAACGCGUUUCCCUCCUAAGGAGACGACUGCGGGUUCGAGUCCCGUAAGGAGUG [U2G G6A C27U A43C C66A A70G C71U]: the “yeast fitness (ln)” value was -0.23.

In the case of AGUCCAUUGGCGUAAUGGUAACGCGUUUCCCUCCUAAGGAGACGAUUGCGGGUUCGAGUCCCGUAUGGGUCG [G1A U2G G6A C27U A43C C46U C66U A69G A70U], the “yeast fitness (ln)” value is -0.436.

With AGUCCAUUGGCGUAAUGGUAACGCGUUUCCCUCCUAAGGAGACGAUUGCGGGUUCGAGUCCCGUAAGGAUCG [G1A U2G G6A C27U A43C C46U C66A A70U], the “yeast fitness (ln)” value is -0.219.

Turning to GUUCCGUUGGCGUAAUGGUAACGCGUUUCCCUCCUAAGGAGAAGAUUGCGGGUUCGAGUCCCGUACGGGGCG [C27U C46U A69G A70G], the “yeast fitness (ln)” value was -0.0578.

For the variant GUUCCUUUGGCGUAAUGGUAACGCGUUUCCCUCCUAAGGAGAAGAUUGCGGGUUCGAGUCCCGUAUGGAAUG [G6U C27U C46U C66U C71U], the “yeast fitness (ln)” value was -0.359.

With AGUCCUUUGGCGUAAUGGUAACGCGUUUCCCUCCUAAGGAGAAGAUUGCGGGUUCGAGUCCCGUACGGAACG [G1A U2G G6U C27U C46U], the “yeast fitness (ln)” value is -0.217.

Turning to GGUCCUUUGGCGUAAUGGUAACGCGUUUCCCUCCUAAGGAGACGAUUGCGGGUUCGAGUCCCGUAAGGGUCG [U2G G6U C27U A43C C46U C66A A69G A70U], the “yeast fitness (ln)” value was -0.357.

Consider GCUCCUUUGGCGUAAUGGUAACGCGUUUCCCUCCUAAGGAGAAGAUUGCGGGUUCGAGUCCCGUAAGGAUUG [U2C G6U C27U C46U C66A A70U C71U], for which the “yeast fitness (ln)” value was -0.161.

Turning to ACUCCGUUGGCGUAAUGGUAACGCGUUUCCCUCCUAAGGAGAAGACUGCGGGUUCGAGUCCCGUACGGGUCG [G1A U2C C27U A69G A70U], the “yeast fitness (ln)” value was -0.0698.

In the case of ACUCCAUUGGCGUAAUGGUAACGCGUUUCCCUCCUAAGGAGACGACUGCGGGUUCGAGUCCCGUACGGAUUG [G1A U2C G6A C27U A43C A70U C71U], the “yeast fitness (ln)” value is -0.186.

As to GUUCCGUUGGCGUAAUGGUAACGCGUUUCCCUCCUAAGGAGAAGACUGCGGGUUCGAGUCCCGUAAGGGUUG [C27U C66A A69G A70U C71U], the “yeast fitness (ln)” value is -0.356.

AGUCCUUUGGCGUAAUGGUAACGCGUCUCCCUCCUAAGGAGACGAUUGCGGGUUCGAGUCCCGUAUGGGGUG [G1A U2G G6U A43C C46U C66U A69G A70G C71U]: the “yeast fitness (ln)” value was -0.371.

On to GUUCCGUUGGCGUAAUGGUAACGCGUCUCCCUCCUAAGGAGAAGAUUGCGGGUUCGAGUCCCGUAUGGAAUG [C46U C66U C71U], for which the “yeast fitness (ln)” value was -0.0591.

As for GGUCCUUUGGCGUAAUGGUAACGCGUCUCCCUCCUAAGGAGACGAUUGCGGGUUCGAGUCCCGUACGGAUUG [U2G G6U A43C C46U A70U C71U], the “yeast fitness (ln)” value was -0.168.

For the variant GGUCCGUUGGCGUAAUGGUAACGCGUUUCCCUCCUAAGGAGACGACUGCGGGUUCGAGUCCCGUAAGGGGUG [U2G C27U A43C C66A A69G A70G C71U], the “yeast fitness (ln)” value is -0.305.

As to AGUCCUUUGGCGUAAUGGUAACGCGUUUCCCUCCUAAGGAGACGACUGCGGGUUCGAGUCCCGUACGGAGCG [G1A U2G G6U C27U A43C A70G], the “yeast fitness (ln)” value is -0.419.

Consider GUUCCAUUGGCGUAAUGGUAACGCGUCUCCCUCCUAAGGAGACGACUGCGGGUUCGAGUCCCGUACGGAUCG [G6A A43C A70U], for which the “yeast fitness (ln)” value was -0.143.

On to ACUCCGUUGGCGUAAUGGUAACGCGUUUCCCUCCUAAGGAGAAGAUUGCGGGUUCGAGUCCCGUAUGGGUCG [G1A U2C C27U C46U C66U A69G A70U], for which the “yeast fitness (ln)” value is -0.184.

Turning to GUUCCUUUGGCGUAAUGGUAACGCGUCUCCCUCCUAAGGAGAAGAUUGCGGGUUCGAGUCCCGUAUGGAAUG [G6U C46U C66U C71U], the “yeast fitness (ln)” value was -0.183.

With AUUCCUUUGGCGUAAUGGUAACGCGUUUCCCUCCUAAGGAGAAGACUGCGGGUUCGAGUCCCGUAUGGGGUG [G1A G6U C27U C66U A69G A70G C71U], the “yeast fitness (ln)” value is -0.386.

In the case of GUUCCUUUGGCGUAAUGGUAACGCGUCUCCCUCCUAAGGAGACGACUGCGGGUUCGAGUCCCGUAAGGGUCG [G6U A43C C66A A69G A70U], the “yeast fitness (ln)” value is -0.215.

Regarding AUUCCGUUGGCGUAAUGGUAACGCGUCUCCCUCCUAAGGAGACGAUUGCGGGUUCGAGUCCCGUACGGGAUG [G1A A43C C46U A69G C71U], the “yeast fitness (ln)” value was -0.0151.

For AUUCCUUUGGCGUAAUGGUAACGCGUCUCCCUCCUAAGGAGACGAUUGCGGGUUCGAGUCCCGUAAGGGAUG [G1A G6U A43C C46U C66A A69G C71U], the “yeast fitness (ln)” value was -0.198.

Turning to AUUCCGUUGGCGUAAUGGUAACGCGUCUCCCUCCUAAGGAGAAGACUGCGGGUUCGAGUCCCGUACGGAGCG [G1A A70G], the “yeast fitness (ln)” value was -0.204.

For AUUCCUUUGGCGUAAUGGUAACGCGUCUCCCUCCUAAGGAGACGACUGCGGGUUCGAGUCCCGUAUGGAUCG [G1A G6U A43C C66U A70U], the “yeast fitness (ln)” value was -0.212.
